Measured values published in ChEMBL document CHEMBL2375313, “Synthesis, in vitro antitumor evaluation and DNA-binding study of novel tetrahydroquinolines and some derived tricyclic and tetracyclic ring systems” (Eur J Med Chem, 2013).

Columns and labels:
Assay type in all cases: functional
[1] = system: CCRF-CEM; assay: Cytotoxicity against human CCRF-CEM cells assessed as growth inhibition at 10 uM after 48 hrs by sulphorhodamine B assay; conditions: read-out: GI
Summary of the method: (§1)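 NCI-60 one-dose screen per the NCI Drug Evaluation Branch protocol. Cells given a single 10 µM concentration with 48 h continuous exposure. Growth estimated by sulphorhodamine B protein assay. Result expressed as percentage growth inhibition relative to untreated growth.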

[2] = system: HOP-92; assay: Cytotoxicity against human HOP92 cells assessed as growth inhibition at 10 uM after 48 hrs by sulphorhodamine B assay; conditions: HOP-92, 48 h, read-out: GI; summary of the method: as §1
[3] = system: SK-OV-3; assay: Cytotoxicity against human SKOV3 cells assessed as growth inhibition at 10 uM after 48 hrs by sulphorhodamine B assay; conditions: SK-OV-3, 48 h, read-out: GI; summary of the method: as §1
[4] = system: SK-MEL-2; assay: Cytotoxicity against human SK-MEL-2 cells assessed as growth inhibition at 10 uM after 48 hrs by sulphorhodamine B assay; conditions: SK-MEL-2, 48 h, read-out: GI; summary of the method: as §1
[5] = system: SNB-75; assay: Cytotoxicity against human SNB75 cells assessed as growth inhibition at 10 uM after 48 hrs by sulphorhodamine B assay; conditions: SNB-75, 48 h, read-out: GI; summary of the method: as §1
[6] = system: MDA-MB-435; assay: Cytotoxicity against human MDA-MB-435 cells assessed as growth inhibition at 10 uM after 48 hrs by sulphorhodamine B assay; conditions: MDA-MB-435, 48 h, read-out: GI; summary of the method: as §1
[7] = system: A498; assay: Cytotoxicity against human A498 cells assessed as growth inhibition at 10 uM after 48 hrs by sulphorhodamine B assay; conditions: A498, 48 h, read-out: GI; summary of the method: as §1
[8] = system: HCT-15; assay: Cytotoxicity against human HCT15 cells assessed as growth inhibition at 10 uM after 48 hrs by sulphorhodamine B assay; conditions: HCT-15, 48 h, read-out: GI; summary of the method: as §1
[9] = system: HL-60(TB); assay: Cytotoxicity against human HL-60(TB) cells assessed as growth inhibition at 10 uM after 48 hrs by sulphorhodamine B assay; conditions: HL-60, 48 h, read-out: GI
Summary of the method: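 NCI-60 one-dose primary screen run to the Drug Evaluation Branch protocol. Cells are exposed to a single 10 µM concentration for 48 h continuously, and growth is read by SRB protein assay. Data are reported as percent growth of treated cells, expressed as % growth inhibition.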

[10] = system: UACC-62; assay: Cytotoxicity against human UACC62 cells assessed as growth inhibition at 10 uM after 48 hrs by sulphorhodamine B assay; conditions: UACC-62, 48 h, read-out: GI; summary of the method: as §1
[11] = Cytotoxicity against human EKVX cells assessed as growth inhibition at 10 uM after 48 hrs by sulphorhodamine B assay; conditions: read-out: GI; summary of the method: as §1
[12] = system: PC-3; assay: Cytotoxicity against human PC3 cells assessed as growth inhibition at 10 uM after 48 hrs by sulphorhodamine B assay; conditions: PC-3, 48 h, read-out: GI; summary of the method: as §1
[13] = system: SNB-19; assay: Cytotoxicity against human SNB19 cells assessed as growth inhibition at 10 uM after 48 hrs by sulphorhodamine B assay; conditions: SNB-19, 48 h, read-out: GI; summary of the method: as §1
[14] = system: CAKI-1; assay: Cytotoxicity against human Caki1 cells assessed as growth inhibition at 10 uM after 48 hrs by sulphorhodamine B assay; conditions: CAKI-1, 48 h, read-out: GI; summary of the method: as §1
[15] = system: OVCAR-4; assay: Cytotoxicity against human OVCAR4 cells assessed as growth inhibition at 10 uM after 48 hrs by sulphorhodamine B assay; conditions: OVCAR-4, 48 h, read-out: GI; summary of the method: as §1
[16] = system: MOLT-4; assay: Cytotoxicity against human MOLT4 cells assessed as growth inhibition at 10 uM after 48 hrs by sulphorhodamine B assay; conditions: MOLT-4, 48 h, read-out: GI; summary of the method: as §1
[17] = system: Hs-578T; assay: Cytotoxicity against human Hs578T cells assessed as growth inhibition at 10 uM after 48 hrs by sulphorhodamine B assay; conditions: read-out: GI; summary of the method: as §1
[18] = system: SF-268; assay: Cytotoxicity against human SF268 cells assessed as growth inhibition at 10 uM after 48 hrs by sulphorhodamine B assay; conditions: SF-268, 48 h, read-out: GI; summary of the method: as §1
[19] = system: LOX IMVI; assay: Cytotoxicity against human LOXIMVI cells assessed as growth inhibition at 10 uM after 48 hrs by sulphorhodamine B assay; conditions: read-out: GI; summary of the method: as §1
[20] = system: U-251; assay: Cytotoxicity against human U251 cells assessed as growth inhibition at 10 uM after 48 hrs by sulphorhodamine B assay; conditions: U-251, 48 h, read-out: GI; summary of the method: as §1
[21] = system: RXF 393; assay: Cytotoxicity against human RXF393 cells assessed as growth inhibition at 10 uM after 48 hrs by sulphorhodamine B assay; conditions: RXF 393, 48 h, read-out: GI; summary of the method: as §1
[22] = system: A549; assay: Cytotoxicity against human A549 cells assessed as growth inhibition at 10 uM after 48 hrs by sulphorhodamine B assay; conditions: A549, 48 h, read-out: GI; summary of the method: as §1
[23] = system: HCT-116; assay: Cytotoxicity against human HCT116 cells assessed as growth inhibition at 10 uM after 48 hrs by sulphorhodamine B assay; conditions: HCT-116, 48 h, read-out: GI; summary of the method: as §1
[24] = system: M14; assay: Cytotoxicity against human M14 cells assessed as growth inhibition at 10 uM after 48 hrs by sulphorhodamine B assay; conditions: M14, 48 h, read-out: GI; summary of the method: as §1
[25] = system: SR; assay: Cytotoxicity against human SR cells assessed as growth inhibition at 10 uM after 48 hrs by sulphorhodamine B assay; conditions: read-out: GI; summary of the method: as §1
[26] = system: HT-29; assay: Cytotoxicity against human HT-29 cells assessed as growth inhibition at 10 uM after 48 hrs by sulphorhodamine B assay; conditions: HT-29, 48 h, read-out: GI; summary of the method: as §1
[27] = system: MDA-MB-468; assay: Cytotoxicity against human MDA-MB-468 cells assessed as growth inhibition at 10 uM after 48 hrs by sulphorhodamine B assay; conditions: MDA-MB-468, 48 h, read-out: GI; summary of the method: as §1
[28] = system: IGROV-1; assay: Cytotoxicity against human IGROV1 cells assessed as growth inhibition at 10 uM after 48 hrs by sulphorhodamine B assay; conditions: IGROV-1, 48 h, read-out: GI; summary of the method: as §1
[29] = system: SK-MEL-5; assay: Cytotoxicity against human SK-MEL-5 cells assessed as growth inhibition at 10 uM after 48 hrs by sulphorhodamine B assay; conditions: SK-MEL-5, 48 h, read-out: GI; summary of the method: as §1
[30] = system: DU-145; assay: Cytotoxicity against human DU145 cells assessed as growth inhibition at 10 uM after 48 hrs by sulphorhodamine B assay; conditions: DU-145, 48 h, read-out: GI; summary of the method: as §1
[31] = system: T47D; assay: Cytotoxicity against human T47D cells assessed as growth inhibition at 10 uM after 48 hrs by sulphorhodamine B assay; conditions: read-out: GI; summary of the method: as §1
[32] = system: NCI/ADR-RES; assay: Cytotoxicity against human NCI/ADR-RES cells assessed as growth inhibition at 10 uM after 48 hrs by sulphorhodamine B assay; conditions: read-out: GI; summary of the method: as §1
[33] = system: MCF7; assay: Cytotoxicity against human MCF7 cells assessed as growth inhibition at 10 uM after 48 hrs by sulphorhodamine B assay; conditions: MCF7, 48 h, read-out: GI; summary of the method: as §1
[34] = system: NCI-H522; assay: Cytotoxicity against human NCI-H522 cells assessed as growth inhibition at 10 uM after 48 hrs by sulphorhodamine B assay; conditions: NCI-H522, 48 h, read-out: GI; summary of the method: as §1
[35] = system: OVCAR-5; assay: Cytotoxicity against human OVCAR5 cells assessed as growth inhibition at 10 uM after 48 hrs by sulphorhodamine B assay; conditions: OVCAR-5, 48 h, read-out: GI; summary of the method: as §1
[36] = system: NCI-H23; assay: Cytotoxicity against human NCI-H23 cells assessed as growth inhibition at 10 uM after 48 hrs by sulphorhodamine B assay; conditions: NCI-H23, 48 h, read-out: GI; summary of the method: as §1
[37] = system: RPMI-8226; assay: Cytotoxicity against human RPMI8226 cells assessed as growth inhibition at 10 uM after 48 hrs by sulphorhodamine B assay; conditions: RPMI-8226, 48 h, read-out: GI; summary of the method: as §1
[38] = system: UO-31; assay: Cytotoxicity against human UO31 cells assessed as growth inhibition at 10 uM after 48 hrs by sulphorhodamine B assay; conditions: UO-31, 48 h, read-out: GI; summary of the method: as §1
[39] = system: K562; assay: Cytotoxicity against human K562 cells assessed as growth inhibition at 10 uM after 48 hrs by sulphorhodamine B assay; conditions: K562, 48 h, read-out: GI; summary of the method: as §1
[40] = system: SF-295; assay: Cytotoxicity against human SF295 cells assessed as growth inhibition at 10 uM after 48 hrs by sulphorhodamine B assay; conditions: SF-295, 48 h, read-out: GI; summary of the method: as §1
[41] = system: ACHN; assay: Cytotoxicity against human ACHN cells assessed as growth inhibition at 10 uM after 48 hrs by sulphorhodamine B assay; conditions: read-out: GI; summary of the method: as §1

Compound `CC1CCCc2c1nc1ncnc(N)c1c2-c1ccc(Cl)cc1` (stereo unspecified) has an inhibition of growth at 10 µM [1] of 22.2%, an inhibition of growth at 10 µM [2] of 25.3% and an inhibition of growth at 10 µM [3] of 12%. It also gave an inhibition of growth at 10 µM [4] of less than 10%, an inhibition of growth at 10 µM [5] of 21.5% and an inhibition of growth at 10 µM [6] of less than 10%. For the same compound, the inhibition of growth at 10 µM [7] was 27.7%, the inhibition of growth at 10 µM [8] was 10% and the inhibition of growth at 10 µM [9] was 12.4%. The inhibition of growth at 10 µM [10] was 13.8%, the inhibition of growth at 10 µM [11] was less than 10% and the inhibition of growth at 10 µM [12] was 24.2%. For the same compound, the inhibition of growth at 10 µM [13] was 21.3%, the inhibition of growth at 10 µM [14] was less than 10% and the inhibition of growth at 10 µM [15] was 17.8%. It also gave an inhibition of growth at 10 µM [16] of less than 10%, an inhibition of growth at 10 µM [17] of 14.7% and an inhibition of growth at 10 µM [18] of 12.3%. For the same compound, the inhibition of growth at 10 µM [19] was less than 10%, the inhibition of growth at 10 µM [20] was 14.5% and the inhibition of growth at 10 µM [21] was 11%. It also gave an inhibition of growth at 10 µM [22] of less than 10%, an inhibition of growth at 10 µM [23] of 14% and an inhibition of growth at 10 µM [24] of less than 10%. For the same compound, the inhibition of growth at 10 µM [25] was less than 10%, the inhibition of growth at 10 µM [26] was 13.3% and the inhibition of growth at 10 µM [27] was 20%. It also gave an inhibition of growth at 10 µM [28] of less than 10%, an inhibition of growth at 10 µM [29] of 10.2% and an inhibition of growth at 10 µM [30] of less than 10%. The inhibition of growth at 10 µM [31] was 40%, the inhibition of growth at 10 µM [32] was less than 10% and the inhibition of growth at 10 µM [33] was less than 10%. It also gave an inhibition of growth at 10 µM [34] of 11%, an inhibition of growth at 10 µM [35] of less than 10% and an inhibition of growth at 10 µM [36] of less than 10%. It also gave an inhibition of growth at 10 µM [37] of 21.3%, an inhibition of growth at 10 µM [38] of 10.1% and an inhibition of growth at 10 µM [39] of 25%. For the same compound, the inhibition of growth at 10 µM [40] was less than 10% and the inhibition of growth at 10 µM [41] was less than 10%.
